{"source": "ChEMBL document CHEMBL3861977", "about": "“Effects of Oleanane-Type Triterpene Saponins from the Leaves of Eleutherococcus senticosus in an Axonal Outgrowth Assay” (J Nat Prod, 2016)", "test_system": "Cortical neurone", "experiment": "Inhibition of amyloid beta (25 to 35)-induced neuronal degeneration in ddY mouse embryo cortical neurons assessed as restoration of axonal outgrowth by measuring length of phosphorylated neurofilament-H-positive neurites at 10 uM treated 3 days post amyloid beta (25 to 35) stimulation measured after 4 days by fluorescent microscopic analysis", "type": "functional", "how_it_was_run": "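Cortical neurons from E14 ddY mouse embryos, plated on poly-D-lysine (5 μg/mL) in neurobasal medium with 12% horse serum, switched to 2% B-27 medium 3−12 h later, 37 °C, 10% CO2. Day 3: 10 μM Aβ25−35 (pre-aggregated 4 days at 37 °C) for 3 days. Then Aβ removed; 10 μM isolate, 0.1% DMSO vehicle or NGF 10 ng/mL for 4 days. Fixed in 4% PFA, stained for pNF-H and DAPI, pNF-H-positive neurite length measured; 10−79 photos per treatment, Dunnett's test.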", "note": "Active and inactive are the calls of the source. No cut-off for these calls is given here.", "data": [{"compound": "C=C1CC[C@]2(C(=O)O[C@@H]3O[C@H](CO[C@@H]4O[C@H](COC(C)=O)[C@@H](O[C@@H]5O[C@@H](C)[C@H](O)[C@@H](O)[C@H]5O)[C@H](O)[C@H]4O)[C@@H](O)[C@H](O)[C@H]3O)CC[C@]3(C)C(=CC[C@@H]4[C@@]5(C)CC[C@H](O[C@@H]6OC[C@H](O)[C@H](O)[C@H]6O[C@@H]6O[C@@H](C)[C@H](O)[C@@H](O)[C@H]6O)C(C)(C)[C@@H]5CC[C@]43C)[C@@H]2C1", "values": [{"measurement": "inhibition", "value": "Active"}]}, {"compound": "CC(=O)OC[C@H]1O[C@@H](OC[C@H]2O[C@@H](OC(=O)[C@]34CC[C@@](C)(C(=O)O)C[C@H]3C3=CC[C@@H]5[C@@]6(C)CC[C@H](O[C@@H]7OC[C@H](O)[C@H](O)[C@H]7O)C(C)(C)[C@@H]6CC[C@@]5(C)[C@]3(C)CC4)[C@H](O)[C@@H](O)[C@@H]2O)[C@H](O)[C@@H](O)[C@@H]1O[C@@H]1O[C@@H](C)[C@H](O)[C@@H](O)[C@H]1O", "values": [{"measurement": "inhibition", "value": "Active"}]}, {"compound": "C=C1CC[C@]2(C(=O)O[C@@H]3O[C@H](CO[C@@H]4O[C@H](COC(C)=O)[C@@H](O[C@@H]5O[C@@H](C)[C@H](O)[C@@H](O)[C@H]5O)[C@H](O)[C@H]4O)[C@@H](O)[C@H](O)[C@H]3O)CC[C@]3(C)C(=CC[C@@H]4[C@@]5(C)CC[C@H](O[C@@H]6OC[C@H](O)[C@H](O)[C@H]6O[C@@H]6O[C@H](CO)[C@@H](O)[C@H](O)[C@H]6O)C(C)(C)[C@@H]5CC[C@]43C)[C@@H]2C1", "values": [{"measurement": "inhibition", "value": "Active"}]}, {"compound": "C[C@@H]1O[C@@H](O[C@H]2[C@H](O)[C@@H](O)[C@H](OC[C@H]3O[C@@H](OC(=O)[C@]45CCC(C)(C)C[C@H]4C4=CC[C@@H]6[C@@]7(C)CC[C@H](O[C@@H]8OC[C@H](O)[C@H](O[C@@H]9O[C@H](CO)[C@@H](O)[C@H](O)[C@H]9O)[C@H]8O)C(C)(C)[C@@H]7CC[C@@]6(C)[C@]4(C)C[C@@H]5O)[C@H](O)[C@@H](O)[C@@H]3O)O[C@@H]2CO)[C@H](O)[C@H](O)[C@H]1O", "values": [{"measurement": "inhibition", "value": "Active"}]}, {"compound": "C[C@@H]1O[C@@H](O[C@H]2[C@H](O[C@H]3CC[C@]4(C)[C@H]5CC=C6[C@@H]7C[C@](C)(C=O)CC[C@]7(C(=O)O[C@@H]7O[C@H](CO[C@@H]8O[C@H](CO)[C@@H](O[C@@H]9O[C@@H](C)[C@H](O)[C@@H](O)[C@H]9O)[C@H](O)[C@H]8O)[C@@H](O)[C@H](O)[C@H]7O)CC[C@@]6(C)[C@]5(C)CC[C@H]4C3(C)C)OC[C@H](O)[C@@H]2O)[C@H](O)[C@H](O)[C@H]1O", "values": [{"measurement": "inhibition", "value": "Active"}]}, {"compound": "CC(=O)OC[C@H]1O[C@@H](OC[C@H]2O[C@@H](OC(=O)[C@]34CCC(C)(C)C[C@H]3C3=CC[C@@H]5[C@@]6(C)CC[C@H](O[C@@H]7OC[C@H](O)[C@H](O)[C@H]7O[C@@H]7O[C@H](CO)[C@@H](O)[C@H](O)[C@H]7O)C(C)(C)[C@@H]6CC[C@@]5(C)[C@]3(C)CC4)[C@H](O)[C@@H](O)[C@@H]2O)[C@H](O)[C@@H](O)[C@@H]1O[C@@H]1O[C@@H](C)[C@H](O)[C@@H](O)[C@H]1O", "values": [{"measurement": "inhibition", "value": "Active"}]}, {"compound": "CC(=O)OC[C@H]1O[C@@H](OC[C@H]2O[C@@H](OC(=O)[C@]34CC[C@@](C)(CO)C[C@H]3C3=CC[C@@H]5[C@@]6(C)CC[C@H](O[C@@H]7OC[C@H](O)[C@H](O)[C@H]7O[C@@H]7O[C@@H](C)[C@H](O)[C@@H](O)[C@H]7O)C(C)(C)[C@@H]6CC[C@@]5(C)[C@]3(C)CC4)[C@H](O)[C@@H](O)[C@@H]2O)[C@H](O)[C@@H](O)[C@@H]1O[C@@H]1O[C@@H](C)[C@H](O)[C@@H](O)[C@H]1O", "values": [{"measurement": "inhibition", "value": "Active"}]}, {"compound": "CC(=O)OC[C@H]1O[C@@H](OC[C@H]2O[C@@H](OC(=O)[C@]34CC[C@@](C)(C(=O)O)C[C@H]3C3=CC[C@@H]5[C@@]6(C)CC[C@H](O[C@@H]7OC[C@H](O)[C@H](O)[C@H]7O[C@@H]7O[C@@H](C)[C@H](O)[C@@H](O)[C@H]7O)C(C)(C)[C@@H]6CC[C@@]5(C)[C@]3(C)CC4)[C@H](O)[C@@H](O)[C@@H]2O)[C@H](O)[C@@H](O)[C@@H]1O[C@@H]1O[C@@H](C)[C@H](O)[C@@H](O)[C@H]1O", "values": [{"measurement": "inhibition", "value": "Active"}]}, {"compound": "C[C@@H]1O[C@@H](O[C@H]2[C@H](O[C@H]3CC[C@]4(C)[C@H]5CC=C6[C@@H]7CC(C)(C)CC[C@]7(C(=O)O[C@@H]7O[C@H](CO[C@@H]8O[C@H](CO)[C@@H](O[C@@H]9O[C@@H](C)[C@H](O)[C@@H](O)[C@H]9O)[C@H](O)[C@H]8O)[C@@H](O)[C@H](O)[C@H]7O)CC[C@@]6(C)[C@]5(C)CC[C@H]4C3(C)C)OC[C@H](O)[C@@H]2O)[C@H](O)[C@H](O)[C@H]1O", "values": [{"measurement": "inhibition", "value": "Active"}]}, {"compound": "C[C@@H]1O[C@@H](O[C@H]2[C@H](O[C@H]3CC[C@@]4(C)[C@@H](CC[C@]5(C)[C@@H]4CC=C4[C@@H]6CC(C)(C)CC[C@]6(C(=O)O[C@@H]6O[C@H](CO[C@@H]7O[C@H](CO)[C@@H](O[C@@H]8O[C@@H](C)[C@H](O)[C@@H](O)[C@H]8O)[C@H](O)[C@H]7O)[C@@H](O)[C@H](O)[C@H]6O)CC[C@]45C)[C@]3(C)CO)OC[C@H](O)[C@@H]2O)[C@H](O)[C@H](O)[C@H]1O", "values": [{"measurement": "inhibition", "value": "Active"}]}, {"compound": "C[C@@H]1O[C@@H](O[C@H]2[C@H](O)[C@@H](O)[C@H](OC[C@H]3O[C@@H](OC(=O)[C@]45CC[C@@](C)(C=O)C[C@H]4C4=CC[C@@H]6[C@@]7(C)CC[C@H](O[C@@H]8OC[C@H](O)[C@H](O)[C@H]8O)C(C)(C)[C@@H]7CC[C@@]6(C)[C@]4(C)CC5)[C@H](O)[C@@H](O)[C@@H]3O)O[C@@H]2CO)[C@H](O)[C@H](O)[C@H]1O", "values": [{"measurement": "inhibition", "value": "Active"}]}, {"compound": "CC(=O)OC[C@H]1O[C@@H](OC[C@H]2O[C@@H](OC(=O)[C@]34CC[C@@](C)(C=O)C[C@H]3C3=CC[C@@H]5[C@@]6(C)CC[C@H](O[C@@H]7OC[C@H](O)[C@H](O)[C@H]7O[C@@H]7O[C@@H](C)[C@H](O)[C@@H](O)[C@H]7O)C(C)(C)[C@@H]6CC[C@@]5(C)[C@]3(C)CC4)[C@H](O)[C@@H](O)[C@@H]2O)[C@H](O)[C@@H](O)[C@@H]1O[C@@H]1O[C@@H](C)[C@H](O)[C@@H](O)[C@H]1O", "values": [{"measurement": "inhibition", "value": "Active"}]}, {"compound": "CC(=O)OC[C@H]1O[C@@H](OC[C@H]2O[C@@H](OC(=O)[C@]34CCC(C)(C)C[C@H]3C3=CC[C@@H]5[C@@]6(C)CC[C@H](O[C@@H]7OC[C@H](O)[C@H](O)[C@H]7O[C@@H]7O[C@@H](C)[C@H](O)[C@@H](O)[C@H]7O)C(C)(C)[C@@H]6CC[C@@]5(C)[C@]3(C)CC4)[C@H](O)[C@@H](O)[C@@H]2O)[C@H](O)[C@@H](O)[C@@H]1O[C@@H]1O[C@@H](C)[C@H](O)[C@@H](O)[C@H]1O", "values": [{"measurement": "inhibition", "value": "Active"}]}, {"compound": "C[C@@H]1O[C@@H](O[C@H]2[C@H](O)[C@@H](O)[C@H](OC[C@H]3O[C@@H](OC(=O)[C@]45CCC(C)(C)C[C@H]4C4=CC[C@@H]6[C@@]7(C)CC[C@H](O[C@@H]8OC[C@H](O)[C@H](O)[C@H]8O)C(C)(C)[C@@H]7CC[C@@]6(C)[C@]4(C)CC5)[C@H](O)[C@@H](O)[C@@H]3O)O[C@@H]2CO)[C@H](O)[C@H](O)[C@H]1O", "values": [{"measurement": "inhibition", "value": "Active"}]}, {"compound": "C=C1CC[C@]2(C(=O)O[C@@H]3O[C@H](CO[C@@H]4O[C@H](COC(C)=O)[C@@H](O[C@@H]5O[C@@H](C)[C@H](O)[C@@H](O)[C@H]5O)[C@H](O)[C@H]4O)[C@@H](O)[C@H](O)[C@H]3O)CC[C@]3(C)C(=CC[C@@H]4[C@@]5(C)CC[C@H](O[C@@H]6OC[C@H](O)[C@H](O)[C@H]6O)C(C)(C)[C@@H]5CC[C@]43C)[C@@H]2C1", "values": [{"measurement": "inhibition", "value": "Active"}]}, {"compound": "C=C1CC[C@]2(C(=O)O[C@@H]3O[C@H](CO[C@@H]4O[C@H](CO)[C@@H](O[C@@H]5O[C@@H](C)[C@H](O)[C@@H](O)[C@H]5O)[C@H](O)[C@H]4O)[C@@H](O)[C@H](O)[C@H]3O)CC[C@]3(C)C(=CC[C@@H]4[C@@]5(C)CC[C@H](O[C@@H]6OC[C@H](O)[C@H](O)[C@H]6O[C@@H]6O[C@@H](C)[C@H](O)[C@@H](O)[C@H]6O)C(C)(C)[C@@H]5CC[C@]43C)[C@@H]2C1", "values": [{"measurement": "inhibition", "value": "Active"}]}]}
